Test results reported in ChEMBL document CHEMBL1146725, “Discovery and SAR of potent, orally available and brain-penetrable 5,6-dihydro-4H-3-thia-1-aza-benzo[e]azulen- and 4,5-dihydro-6-oxa-3-thia-1-aza-benzo[e]azulen derivatives as neuropeptide Y Y5 receptor antagonists” (Bioorg Med Chem Lett, 2004).
“And” between values parts separate entries of the source, which are not always exact repeats. Equal entries are not always repeated.

Columns and labels:
[1] = molecular target: T1, Neuropeptide Y receptor type 5 (Homo sapiens, UniProt Q15761); assay: In vitro binding affinity against human neuropeptide Y5 receptor
T1 sequence (Q15761 whole entry): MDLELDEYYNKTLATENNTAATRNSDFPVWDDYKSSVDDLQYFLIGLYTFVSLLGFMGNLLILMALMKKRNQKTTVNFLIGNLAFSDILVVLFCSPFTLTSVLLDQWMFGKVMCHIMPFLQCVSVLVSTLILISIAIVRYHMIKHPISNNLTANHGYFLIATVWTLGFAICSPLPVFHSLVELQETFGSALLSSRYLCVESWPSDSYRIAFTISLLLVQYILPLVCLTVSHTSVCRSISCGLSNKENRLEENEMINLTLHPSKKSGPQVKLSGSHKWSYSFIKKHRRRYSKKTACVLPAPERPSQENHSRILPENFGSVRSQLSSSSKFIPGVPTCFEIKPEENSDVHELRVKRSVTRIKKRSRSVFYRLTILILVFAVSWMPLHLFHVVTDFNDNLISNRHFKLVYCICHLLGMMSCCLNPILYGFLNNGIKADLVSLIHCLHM

[2] = tested on: Rattus norvegicus; assay: Concentration (30 mg/kg, p.o.) in rat plasma after 6 hours; assay type: ADME, organism-based; conditions: in vivo, po, 6 h
Method in brief: (§1)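 Male rats (RA238), fasted overnight, given 30 mg/kg by oral gavage (5 mL/kg) in 20% Cremophore EL/water (w/w). Plasma and hypothalamus were sampled at 2 and 6 h post-dose and levels measured by LC-MS. Values are the mean of 3-6 animals per time point, as µg/mL plasma and µg/g hypothalamus.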

[3] = (§2) Concentration (30 mg/kg, p.o.) in rat hypothalamus after 2 hours; assay type: ADME, organism-based; conditions: hypothalamus, po; method in brief: as §1
[4] = tested on: Rattus norvegicus; assay: as §2; assay type: ADME, organism-based; conditions: in vivo, po, 2 h; method in brief: as §1
[5] = tested on: Rattus norvegicus; assay: Concentration (30 mg/kg, p.o.) in rat hypothalamus after 6 hours; assay type: ADME, organism-based; conditions: in vivo, po, 6 h; method in brief: as §1
[6] = (§3) Concentration (30 mg/kg, p.o.) in rat plasma after 2 hours; assay type: ADME, organism-based; conditions: plasma, po; method in brief: as §1
[7] = tested on: Rattus norvegicus; assay: as §3; assay type: ADME, organism-based; conditions: in vivo, po, 2 h; method in brief: as §1

In the case of `O=C([C@@H]1CCCO1)N1CCC(CNc2nc3c(s2)CCCc2ccc(F)cc2-3)CC1`, the IC50 [1] is reported as 2 nM, the Concentration [2] is reported as 0.32 µg/mL and 0.14 µg/mL and the concentration at 2 h [3] is reported as 6690 ng/g. For the same compound, the Concentration [4] was 6.69 µg/g, the Concentration [5] was 1.33 µg/g and 0.64 µg/g and the concentration at 2 h [6] was 1.6 µg/mL. For the same compound, the Concentration [7] was 1.6 µg/mL.
